Compound activity from PubChem.
Shown are actives, neighbours in structure and some others; about 5.8% of the full set was active somewhere.
Pf Dd2 inh: inhibitors of Plasmodium falciparum Dd2 growth | P. falciparum Dd2 growth, SYBR Green, 72 h; stronger effect = lower value | activity change, % at 10 µM | 94,000 tested, 2.3% active; in the data active = activity change below about -80%; inconclusive = no clear call, values can overlap the other calls
KDM4C inh: KDM4C (human) demethylase inhibition. inhibition, % at 12.5 µM. Q9H3R0. GST-KDM4C 2-372, H3K9me3 peptide, LANCE TR-FRET. 96,000 tested, 0.15% active;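 active = mean replicate inhibition above about 25%, with at least 55% of replicates also reaching it, limit read from the data, passing the limit was not always enough; inconclusive = only one of those two conditions met; inactive = neither condition met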
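System – N-terminal GST-fused human GASC-1 (KDM4C) fragment, residues 2-372 · Input – enzyme final amount 10 nM · Technique – LANCE TR-FRET, Eu antibody, ULight-streptavidin, EDTA, ex 340 nm, em 618/671 nm · Medium – HEPES buffer, pH 7.5, plus ascorbate · Incubation – enzyme reaction 30 min, then detection 60 min, both room temperature · Reagent – H3K9me3 peptide with Fe(II)/2OG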
IDH1 mut inh: blocks human IDH1 R132H reductase activity | O75874 | diaphorase/resazurin fluorescence, 60 min | inhibition, % at 10 µM | 70,000 tested, 0.18% active | AID 624101; in the data active = inhibition above about 34%; inconclusive = no clear call, values can overlap the other calls; inactive = below about 11%;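 note: 0% = DMSO and 100% = no enzyme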
Target sequence (O75874 whole entry R132H): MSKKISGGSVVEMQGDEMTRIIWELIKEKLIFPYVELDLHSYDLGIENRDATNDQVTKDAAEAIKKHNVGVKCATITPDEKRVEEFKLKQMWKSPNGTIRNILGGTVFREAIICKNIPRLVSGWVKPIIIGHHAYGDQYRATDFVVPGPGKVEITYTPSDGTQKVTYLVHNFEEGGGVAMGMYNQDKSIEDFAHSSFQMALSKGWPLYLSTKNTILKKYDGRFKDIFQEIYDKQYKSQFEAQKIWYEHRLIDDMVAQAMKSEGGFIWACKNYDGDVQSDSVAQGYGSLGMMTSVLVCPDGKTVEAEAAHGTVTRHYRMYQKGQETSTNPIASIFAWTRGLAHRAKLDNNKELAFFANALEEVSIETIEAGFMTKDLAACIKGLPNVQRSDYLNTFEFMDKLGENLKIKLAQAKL
T cruzi growth-1: inhibitors of T. cruzi proliferation | T. cruzi beta-gal in NIH3T3, GalScreen luminescence, 90 h | inhibition, % at 8.34 µM | 77,000 tested, 5.9% active | AID 624255;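 active = mean inhibition above about 93%, with at least 55% of replicates each passing it, limit read from the data, passing the limit was not always enough; inconclusive = only one of those two conditions holds; inactive = neither condition holds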
T cruzi growth-2: Trypanosoma cruzi proliferation inhibition; shares compounds with T cruzi growth-1; T. cruzi beta-gal in NIH3T3, GalScreen luminescence, 90 h; inhibition, % at 8.35 µM; 5,600 tested, 72% active; AID 651739;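 active = mean replicate inhibition above about 95% and at least 55% of replicates individually reaching it, limit read from the data; inconclusive = only one of the two criteria is met; inactive = neither criterion is met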
T cruzi growth-3: Trypanosoma cruzi proliferation inhibition; inhibition, % at 2.09 µM; 5,600 tested, 21% active; shares compounds with T cruzi growth-1; T. cruzi beta-gal in NIH3T3, GalScreen luminescence, 90 h;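 active = mean inhibition above about 95%, with at least 55% of replicates also reaching it, limit read from the data; inconclusive = meets just one of the two conditions; inactive = meets neither condition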;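 note: plate controls were neutral control median for no effect and positive control median for full effect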
3T3 cytotox: NIH/3T3 (mouse) viability loss; shares compounds with T cruzi growth-1; NIH/3T3 viability, CellTiter-Glo ATP luminescence, 90 h; cytotoxicity (signal decrease), % at 8.35 µM; 5,600 tested, 14% active; AID 651742;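 active = mean signal decrease across replicates above about 35% based on untreated-well scatter, with enough replicates individually passing, limit read from the data; inconclusive = no rule stated though some were filed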;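 note: 0% = median of neutral control wells and 100% = median of positive control wells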
3T3 cytotox 2: kills mouse NIH/3T3 fibroblasts; shares compounds with T cruzi growth-1; NIH/3T3 viability, CellTiter-Glo ATP luminescence, 90 h; inhibition, % at 24.9 µM; 5,600 tested, 56% active; AID 651744;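 active = mean loss of cell viability signal at or above a set limit, and enough replicates individually reaching it; inconclusive = meets only the mean limit or only the replicate share; inactive = meets neither condition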;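 note: 0% = median of neutral control wells and 100% = median of positive control wells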
Active calls of the source: *; ? = inconclusive; . = no result shown.

SMILES	Pf Dd2 inh	KDM4C inh	IDH1 mut inh	T cruzi growth-1	T cruzi growth-2	T cruzi growth-3	3T3 cytotox	3T3 cytotox 2
O=C(O)C[C@@H]1C[C@H]2c3cc(NS(=O)(=O)c4ccccc4)ccc3O[C@H]2[C@@H](CO)O1	10.6	-1.0	-0.2	-19.7	.	.	.	.
O=C(C[C@@H]1C=C[C@@H](NC(=O)Cc2cccnc2)[C@H](CO)O1)Nc1ccc(-c2ccccc2)cc1	10.2	-0.4	.	.	.	.	.	.
C[C@H]1CN([C@@H](C)CO)C(=O)c2cc(-c3cncnc3)cnc2O[C@@H]1CN(C)C(=O)Cc1cccnc1	18.4	6.7	.	-145.2	.	.	.	.
Cc1ccc(S(=O)(=O)Nc2cccc3c2O[C@@H](CN(C)Cc2ccc(C(F)(F)F)cc2)[C@@H](C)CN([C@@H](C)CO)C3=O)cc1	-23.4	-1.8	-0.3	60.6	.	.	.	.
CCc1cnc(N2[C@H](C#N)[C@@H](c3ccc(C#CC(C)C)cc3)[C@H]2CO)s1	-23.2	-0.6	.	82.6	.	.	.	.
C[C@H](CO)N1C[C@H](C)[C@H](CN(C)S(=O)(=O)c2ccc(Cl)cc2)OCCCC[C@H](C)Oc2ccc(NS(=O)(=O)c3cccs3)cc2C1=O	.	0.5	.	111.1*	96.9*	44.8	-24.5	-46.1
CN1C(=O)c2cc(NC(=O)Cc3cccs3)ccc2OC[C@@H]2O[C@@H](CC(=O)N[C@H]3CCN(Cc4ccccc4)C3)CC[C@H]21	.	-2.1	.	82.2	.	.	.	.
C[C@H]1CN([C@@H](C)CO)C(=O)c2cc(NS(=O)(=O)c3cn(C)cn3)ccc2O[C@H]1CN(C)C(=O)NC1CCCCC1	26.9	-0.8	1.2	78.3	.	.	.	.
O=C(C[C@H]1CC[C@@H]2[C@H](COC[C@@H](O)CN2S(=O)(=O)c2cccc(F)c2)O1)Nc1ccc(-c2ccccc2)cc1	-32.5	-1.9	.	96.3*	103.0*	60.2	49.8*	100.7*
COc1ccccc1C#Cc1ccc2c(c1)O[C@@H](CN(C)Cc1ccncc1)[C@H](C)CN([C@@H](C)CO)S2(=O)=O	?	-2.2	0.3	120.5*	99.7*	93.7	73.3*	81.2*
Cc1noc(C)c1S(=O)(=O)Nc1ccc2c(c1)C(=O)N([C@@H](C)CO)C[C@@H](C)[C@@H](CN(C)C(=O)Nc1ccc(C(F)(F)F)cc1)OCCCC[C@@H](C)O2	-60.4	-0.4	.	?	95.5*	101.8*	11.8	?
O=C(C[C@@H]1CC[C@@H]2[C@H](COC[C@H](O)CN2Cc2ccc(Oc3ccccc3)cc2)O1)N1CCN(c2ccccc2)CC1	-69.8	0.2	.	115.2*	87.6	69.6	3.8	103.9*
CCCC#Cc1ccc2c(c1)O[C@@H](CN(C)S(C)(=O)=O)[C@H](C)CN([C@H](C)CO)S2(=O)=O	-11.7	-0.5	-0.2	15.4	.	.	.	.
C[C@H](CO)N1C[C@H](C)[C@@H](CN(C)Cc2ccc3c(c2)OCO3)Oc2c(NC(=O)Nc3ccc(C(F)(F)F)cc3)cccc2C1=O	-4.5	-0.1	.	103.7*	96.8*	105.0*	23.9	96.9*
C[C@@H]1CN([C@H](C)CO)C(=O)c2cc(NC(=O)Nc3ccc(F)cc3)ccc2O[C@@H](C)CCCCO[C@@H]1CN(C)Cc1ccc(C(F)(F)F)cc1	-82.2*	0.9	-2.8	100.1*	84.3	114.4*	2.8	7.8
COc1ccccc1NC(=O)N1CC[C@H]2[C@@H]1c1cc(-c3ccc(F)cc3)ccc1N(C)[C@H]2CO	-66.3	0.7	.	100.8*	106.1*	?	8.7	28.5*
N#Cc1ccccc1NC(=O)CS(=O)(=O)Cc1ccccc1	.	.	0.1	.	.	.	.	.
O=C(Nc1ccccc1)N[C@@H]1CC[C@@H](CCNC(=O)c2ccccc2F)O[C@@H]1CO	-30.0	-1.2	-0.2	43.2	.	.	.	.
C[C@@H]1CN([C@@H](C)CO)C(=O)c2cc(NC(=O)NC3CCCCC3)ccc2O[C@H]1CN(C)Cc1ccc(Cl)c(Cl)c1	3.0	0.2	5.6	?	110.5*	43.1	8.2	3.1
CN(C)C(=O)c1cccc(-c2ccc([C@@H]3[C@H](CO)N4CCCCN(C(=O)C5CCC5)C[C@@H]34)cc2)c1	20.8	-0.7	.	104.4*	80.7	41.6	-7.9	23.4
C[C@H]1CN([C@@H](C)CO)S(=O)(=O)c2ccc(-c3ccccc3)cc2O[C@H]1CN(C)CC1CC1	-65.7	1.3	-2.0	111.5*	80.8	43.0	27.9	79.0*
O=C(Nc1ccc(F)cc1)N1CCCCN2[C@@H](CO)[C@H](c3ccc(-c4cccc(F)c4)cc3)[C@@H]2C1	-30.0	0.6	.	106.2*	95.3*	79.6	119.5*	103.3*
CCCC(=O)Nc1ccc2c(c1)C(=O)N(C)C[C@@H](OC)[C@@H](C)CN(Cc1ccccn1)[C@@H](C)CO2	-15.1	-0.2	-0.1	-3.0	.	.	.	.
Cc1ccc(-c2ccc3c(c2)O[C@@H](CN(C)Cc2ccc(F)cc2)[C@@H](C)CN([C@@H](C)CO)S3(=O)=O)cc1	-31.5	0.0	0.0	90.9	.	.	.	.
Cc1noc(C)c1S(=O)(=O)Nc1cccc2c1O[C@@H](CN(C)Cc1ccccc1)[C@@H](C)CN([C@H](C)CO)C2=O	14.3	-0.1	-1.5	9.0	.	.	.	.
SMILES	Pf Dd2 inh	KDM4C inh	IDH1 mut inh	T cruzi growth-1	T cruzi growth-2	T cruzi growth-3	3T3 cytotox	3T3 cytotox 2
CN1C(=O)c2cc(NC(=O)Cc3cccs3)ccc2OC[C@H]2O[C@H](CC(=O)N[C@H]3CCN(Cc4ccccc4)C3)CC[C@@H]21	.	0.6	.	104.8*	?	65.9	-23.5	-46.5
C[C@H]1CCCCO[C@@H](CN(C)S(=O)(=O)c2ccc(F)cc2)[C@@H](C)CN([C@@H](C)CO)C(=O)c2cc(NS(=O)(=O)c3ccc(F)cc3)ccc2O1	-47.8	-2.9	0.0	119.2*	105.1*	32.6	-12.7	-17.0
Cc1ccc(S(=O)(=O)N(C)C[C@@H]2OCCCC[C@@H](C)Oc3ccc(NC(=O)C4CCCCC4)cc3C(=O)N([C@@H](C)CO)C[C@@H]2C)cc1	-78.7	-2.3	-3.2	71.3	.	.	.	.
C[C@@H]1CN([C@H](C)CO)C(=O)c2cc(/C=C/c3ccccc3)cnc2O[C@H]1CN(C)Cc1ccccc1	-37.5	0.7	-0.3	114.3*	113.5*	98.3*	12.5	105.3*
COc1ccc(S(=O)(=O)N(C)C[C@H]2Oc3cc(-c4ccccc4OC)ccc3S(=O)(=O)N([C@H](C)CO)C[C@@H]2C)cc1	-74.1	-2.2	.	122.8*	100.5*	45.7	46.6*	57.3*
COc1ccc(CN(C)C[C@H]2Oc3ccc(NS(=O)(=O)c4ccc(OC)cc4)cc3CC(=O)N([C@H](C)CO)C[C@@H]2C)cc1	-19.3	6.7	0.0	.	.	.	.	.
